Source: ChEMBL document CHEMBL2086314, “Synthesis and anticonvulsant activity of new N-Mannich bases derived from 3-(2-fluorophenyl)- and 3-(2-bromophenyl)-pyrrolidine-2,5-diones. Part II” (Bioorg Med Chem, 2012)
Calls of active or inactive are those of the source. The rule behind the calls is not given here.

What was measured:
Mus musculus [1] = test: Anticonvulsant activity in CF-1 albino mouse assessed as protection from maximal electric shock-induced seizures at 300 mg/kg, ip measured after 0.5 hrs; format: functional, organism-based; parameters: dose 300 mg/kg
Summary of the method: (§1)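 Male CF-1 mice dosed ip at 30, 100 or 300 mg/kg, suspension in 0.5% methylcellulose/water. MES: corneal electrodes primed with electrolyte containing anaesthetic, 50 mA, 60 Hz, 0.2 s. Examined 0.5 and 4 h after dosing. Value is the minimum dose protecting half or more of the animals.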

Mus musculus [2] = test: Anticonvulsant activity in CF-1 albino mouse assessed as protection from maximal electric shock-induced seizures at 300 mg/kg, ip measured after 4 hrs; format: functional, organism-based; parameters: dose 300 mg/kg; summary of the method: as §1
Mus musculus [3] = test: Neurotoxicity in CF-1 albino mouse assessed as motor impairment at 300 mg/kg, ip measured after 0.5 hrs by rotarod test; format: toxicity, organism-based; parameters: dose 300 mg/kg, route intraperitoneal; settings: in vivo
Summary of the method: (§2)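 Rotarod neurotoxicity in male CF-1 mice given ip doses of 30, 100 or 300 mg/kg (0.5% methylcellulose suspension), examined 0.5 and 4 h after dosing. Impairment means failing to hold balance on the rod for 1 min. Value is the minimum dose causing toxicity in half or more of the animals; response comments are recorded.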

Mus musculus [4] = test: Neurotoxicity in CF-1 albino mouse assessed as motor impairment at 300 mg/kg, ip measured after 4 hrs by rotarod test; format: toxicity, organism-based; parameters: dose 300 mg/kg, route intraperitoneal; settings: in vivo; summary of the method: as §2
Mus musculus [5] = test: Anticonvulsant activity in CF-1 albino mouse assessed as protection against 6 Hz psychomotor seizure at 100 mg/kg, ip measured after 0.25 hrs; format: functional; settings: route intraperitoneal
Summary of the method: (§3)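 6-Hz psychomotor seizure in male CF-1 mice, compound suspended in 0.5% methylcellulose/water, given ip (100 or 75 mg/kg). Corneal stimulation with 0.2 ms monopolar rectangular pulses at 6 Hz for 3 s, 32 mA, constant-current device. Protected if normal exploratory behaviour resumes within 10 s. Tested 0.25–4 h after dosing; value is mice protected out of four.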

Rattus norvegicus [6] = test: Anticonvulsant activity in Sprague-Dawley rat assessed as protection from maximum electric shock-induced seizures at 30 mg/kg, po measured after 4 hrs; format: functional
Summary of the method: (§4)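 Male Sprague–Dawley rats, four per group, given 30 mg/kg orally as a suspension in 0.5% methylcellulose/water. MES stimulus 150 mA, 60 Hz, 0.2 s via corneal electrodes. Tested at 0.25, 0.5, 1, 2 and 4 h; value is rats protected out of four.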

Rattus norvegicus [7] = test: Anticonvulsant activity in Sprague-Dawley rat assessed as protection from maximum electric shock-induced seizures at 30 mg/kg, po measured after 0.5 hrs; format: functional; summary of the method: as §4
Rattus norvegicus [8] = test: Anticonvulsant activity in Sprague-Dawley rat assessed as protection from maximum electric shock-induced seizures at 30 mg/kg, po measured after 0.25 hrs; format: functional; summary of the method: as §4
Mus musculus [9] = test: Anticonvulsant activity in CF-1 albino mouse assessed as protection against 6 Hz psychomotor seizure at 100 mg/kg, ip measured after 4 hrs; format: functional; settings: route intraperitoneal; summary of the method: as §3
Mus musculus [10] = test: Anticonvulsant activity in CF-1 albino mouse assessed as protection against 6 Hz psychomotor seizure at 100 mg/kg, ip measured after 0.5 hrs; format: functional; settings: route intraperitoneal; summary of the method: as §3
Rattus norvegicus [11] = test: Anticonvulsant activity in Sprague-Dawley rat assessed as protection from maximum electric shock-induced seizures at 30 mg/kg, po measured after 1 hr; format: functional; summary of the method: as §4
Rattus norvegicus [12] = test: Neurotoxicity in Sprague-Dawley rat assessed as motor impairment at 30 mg/kg, po by rotarod test; format: toxicity, organism-based; parameters: dose 30 mg/kg, route oral; settings: in vivo
Summary of the method: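 Male Sprague–Dawley rats, four animals, oral 30 mg/kg in 0.5% methylcellulose/water. Motor impairment on the rotarod (failure to keep balance for 1 min) assessed alongside MES at five times from 0.25 to 4 h.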

Mus musculus [13] = test: Anticonvulsant activity in CF-1 albino mouse assessed as protection against 6 Hz psychomotor seizure at 100 mg/kg, ip measured after 1 hr; format: functional; settings: route intraperitoneal; summary of the method: as §3
Mus musculus [14] = test: Anticonvulsant activity in CF-1 albino mouse assessed as protection against 6 Hz psychomotor seizure at 100 mg/kg, ip measured after 2 hrs; format: functional; settings: route intraperitoneal; summary of the method: as §3
Rattus norvegicus [15] = test: Anticonvulsant activity in Sprague-Dawley rat assessed as protection from maximum electric shock-induced seizures at 30 mg/kg, po measured after 2 hrs; format: functional; summary of the method: as §4
Mus musculus [16] = test: Anticonvulsant activity in ip dosed CF-1 albino mouse assessed as protection from maximal electric shock-induced seizures measured after 4 hrs; format: functional; settings: read-out: MED; summary of the method: as §1

Structure (SMILES): O=C1CC(c2ccccc2F)C(=O)N1CN1CCN(c2ccccc2Cl)CC1 (configuration not stated)
- Activity (Mus musculus [1]): inactive
- Activity (Mus musculus [2]): inactive
- Activity (Mus musculus [3]): Non-toxic
- Activity (Mus musculus [4]): Non-toxic

Structure (SMILES): O=C1CC(c2ccccc2F)C(=O)N1CN1CCN(c2cccc(Cl)c2)CC1 (racemic)
- Activity (Mus musculus [1]): inactive
- Activity (Mus musculus [2]): inactive
- Activity (Mus musculus [3]): Non-toxic
- Activity (Mus musculus [4]): Non-toxic

Structure (SMILES): O=C1CC(c2ccccc2F)C(=O)N1CN1CCN(c2ccc(Cl)cc2)CC1 (racemic)
- Activity (Mus musculus [5]): 25%
- Activity (Mus musculus [1]): inactive
- Activity (Rattus norvegicus [6]): 50%
- Activity (Mus musculus [3]): Non-toxic
- Activity (Rattus norvegicus [7]): 0%
- Activity (Rattus norvegicus [8]): 0%
- Activity (Mus musculus [9]): 0%
- Activity (Mus musculus [10]): 50%
- Activity (Rattus norvegicus [11]): 0%
- Activity (Rattus norvegicus [12]): Non-toxic
- Activity (Mus musculus [13]): 25%
- Activity (Mus musculus [4]): Non-toxic
- Activity (Mus musculus [14]): 0%
- Activity (Rattus norvegicus [15]): 25%
- minimal effective dose (Mus musculus [16]): 100 mg/kg

Structure (SMILES): O=C1CC(c2ccccc2Br)C(=O)N1CN1CCN(c2ccccc2)CC1 (racemic)
- Activity (Mus musculus [5]): 25%
- Activity (Mus musculus [1]): inactive
- Activity (Mus musculus [3]): Non-toxic
- Activity (Mus musculus [9]): 50%
- Activity (Mus musculus [10]): 0%
- Activity (Mus musculus [13]): 50%
- Activity (Mus musculus [4]): Non-toxic
- Activity (Mus musculus [14]): 75%
- minimal effective dose (Mus musculus [16]): 100 mg/kg

Structure (SMILES): O=C1CC(c2ccccc2Br)C(=O)N1CN1CCN(c2ccccc2F)CC1 (racemic)
- Activity (Mus musculus [5]): 0%
- Activity (Mus musculus [1]): inactive
- Activity (Mus musculus [2]): inactive
- Activity (Mus musculus [3]): Non-toxic
- Activity (Mus musculus [9]): 25%
- Activity (Mus musculus [10]): 25%
- Activity (Mus musculus [13]): 25%
- Activity (Mus musculus [4]): Non-toxic
- Activity (Mus musculus [14]): 25%

Structure (SMILES): O=C1CC(c2ccccc2Br)C(=O)N1CN1CCN(c2ccccc2Cl)CC1 (racemic)
- Activity (Mus musculus [1]): inactive
- Activity (Mus musculus [3]): Non-toxic
- Activity (Mus musculus [4]): Non-toxic
- minimal effective dose (Mus musculus [16]): 300 mg/kg

Structure (SMILES): O=C1CC(c2ccccc2Br)C(=O)N1CN1CCN(c2ccc(Cl)cc2)CC1 (racemic)
- Activity (Mus musculus [1]): inactive
- Activity (Mus musculus [3]): Non-toxic
- Activity (Mus musculus [4]): Non-toxic
- minimal effective dose (Mus musculus [16]): 300 mg/kg

Structure (SMILES): O=C1CC(c2ccccc2Br)C(=O)N1CN1CCN(c2cccc(C(F)(F)F)c2)CC1 (racemic)
- Activity (Mus musculus [1]): inactive
- Activity (Mus musculus [3]): Non-toxic
- minimal effective dose (Mus musculus [16]): 300 mg/kg
